In ChEMBL document CHEMBL2321727, “The impact of introducing a histidine into an apolar cavity site on docking and ligand recognition” (J Med Chem, 2013) one finds ΔTm and Kd data, which are given here for 33 compounds.

The subject of the first assay is Endolysin (Enterobacteria phage T4), P00720 [L99A,M102H]. Description: Binding affinity to Enterobacteria phage T4 lysozyme L99A/M102H double mutant expressed in Escherichia coli BL21(DE3) assessed as change in melting temperature at 0.5 mM at pH 5.4 by circular dichroism analysis. The following applies: Tequatrovirus T4. In outline: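 T4 lysozyme L99A/M102H from pET-28 in E. coli BL21(DE3), purified on Ni-NTA, ≥95% pure. Thermal melts followed by CD at pH 5.4, at least in triplicate. Ligand added from DMSO to 0.5 mM final, 0.1% DMSO final, controls included. ΔCp set to 10.5 kJ mol⁻¹ K⁻¹. Binder cutoff is ΔTm ≥0.4 °C. ΔGmelt = ΔTm × ΔS, with ΔS = ΔH/Tm.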
(CD spectra are sensitive to the conformation of chiral molecules.)
In the case of `Nc1ccccc1`, the shift in melting temperature (ΔTm) turned out to be 0.2 °C.
Consider `O=Cc1cc(O)ccc1Br`, for which the ΔTm was found to be 0.9 °C.
On the same count and under the same terms, the figure for `Clc1n[nH]c2ncccc12` is 0.1 °C.
Still for that read-out and setting: the same measure for `C#Cc1ccccc1N`: 0.5 °C.

For the next assay the test system is unchanged. Description: Binding affinity to Enterobacteria phage T4 lysozyme harboring L99A/M102H double mutant expressed in Escherichia coli BL21(DE3) assessed as change in melting temperature at 1 mM at pH 6.8 by circular dichroism analysis. The following applies: Tequatrovirus T4. An outline of the steps: (§1)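 CD thermal unfolding at pH 6.8 of Ni-NTA-purified T4 lysozyme L99A/M102H expressed from pET-28 in E. coli BL21(DE3). Ligand added from DMSO to 0.5 or 1 mM final, 0.1% DMSO final in all samples and controls. ΔCp set to 8.1 kJ mol⁻¹ K⁻¹. ΔTm ≥0.4 °C scored as binding. ΔGmelt = ΔTm × ΔH/Tm.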
Consider `Nc1ccc(F)cc1Cl`, for which the ΔTm came out at 1.3 °C.
Still for that read-out and setting: the figure for `Cc1cc(C)[nH]n1` is 1.4 °C; for `Cc1cc(C)n(CO)n1` it is 0.3 °C; for `c1ccncc1` it is 0.1 °C.
The same measure, in the same setting: the figure for `Nc1cc(F)c(F)cc1Br` is 0.8 °C; for `O=[N+]([O-])c1ccc(O)cc1` it is 4.5 °C.

The test system is the same in a further assay. The following applies: Tequatrovirus T4.
In the case of `OCCS`, the thermal shift (ΔTm) was 0 °C.
On to `C=CCc1ccccc1O` [2-ALLYLPHENOL], for which the ΔTm worked out at 2.9 °C.

A further assay has the same test system. The following applies: Tequatrovirus T4. This is another data set of the same source.
As to `N#Cc1ccccc1O`, the ΔTm was determined as 0.6 °C.

The next assay addresses Endolysin (Enterobacteria phage T4, UniProt P00720, L99A/M102H). Details: species or system Tequatrovirus T4.
Settings: not given
`Brc1c[nH]cn1` registered a Kd of 317 µM.

Another assay has as its system Endolysin (Enterobacteria phage T4), P00720 [L99A,M102H]. The note with it: Tequatrovirus T4. This is another data set of the same source.
On to `FC(F)(F)c1c[nH]cn1`, for which the thermal shift (ΔTm) amounted to 1 °C.
The same measure, in the same setting: the figure for `OCc1ccc(Cl)c(Cl)c1` is 0.2 °C; for `Nc1ccc(F)cc1Cl` it is -0.3 °C; for `Oc1cc(C(F)(F)F)ccn1` it is 0.1 °C.
Same read-out and setting: the same measure for `Cc1cc(C)[nH]n1`: -0.3 °C; for `N#Cc1cc(Br)ccc1O`: 2.2 °C.
On to `N#Cc1ccc([N+](=O)[O-])s1`, for which the ΔTm was determined as 0.2 °C.
As to `Nc1ncc(Cl)s1`, the ΔTm worked out at 1.1 °C.
On the same count and under the same terms, the figure for `OCc1cc(Cl)ccc1Cl` is -0.1 °C; for `OCc1cccc(Br)c1` it is -0.7 °C.
The same measure, in the same setting: the same measure for `C=CSc1ccccc1`: 1 °C; for `CC(=O)c1ccc(O)cc1`: 0.5 °C; for `Cc1cc(C)n(CO)n1`: -0.7 °C.
Same read-out and setting: the same measure for `CC(CO)c1ccccc1` (configuration not stated): 0.1 °C; for `OCCn1cccn1`: 0.3 °C.
Turning to `Cc1cc(C(F)(F)F)n[nH]1`, the ΔTm worked out at 1.9 °C.
Same read-out and setting: the figure for `c1ccc2oncc2c1` is 0.2 °C.
In the case of `CCc1cc(O)ccc1Cl`, the ΔTm was -0.9 °C.
Turning to `Brc1c[nH]cn1`, the ΔTm worked out at 0.4 °C.
The same measure, in the same setting: the same measure for `CSc1ccc(F)cc1`: 0.4 °C; for `Nc1cc(F)c(F)cc1Br`: 0.2 °C; for `O=[N+]([O-])c1ccc(O)cc1`: 5 °C.
Still for that read-out and setting: the figure for `N#CNC#N` is -0.6 °C.

The next assay has the same test system. The note with it: Tequatrovirus T4. This is another data set of the same source.
With `O=C(O)C(F)(F)F`, the thermal shift (ΔTm) was -0.8 °C.
On the same count and under the same terms, the figure for `C#CC(O)c1ccccc1` (configuration not stated) is 2.2 °C.

A further assay shares this test system. Description: Binding affinity to Enterobacteria phage T4 lysozyme L99A/M102H double mutant expressed in Escherichia coli BL21(DE3) assessed as change in melting temperature at 0.5 mM at pH 6.8 by circular dichroism analysis. The following applies: Tequatrovirus T4. In outline: as §1
As to `Nc1ccccc1`, the ΔTm was 0.5 °C.
The same measure, in the same setting: the same measure for `Clc1n[nH]c2ncccc12`: 1 °C.
As for `C#Cc1ccccc1N`, the ΔTm is 0.5 °C.

A word on the ΔTm: it is the change in melting temperature against a reference sample. Usually Kd stands for the concentration at which binding is half-saturated. Low readings indicate higher affinity, high ones lower affinity.
